# Most compounds without a hit are left out; they make up all but 2.1% or so of the library.
# Apaf1 inhib = inhibitors of human Apaf-1 apoptosome, primary screen, biochemical, DEVD-Rh110 fluorescence, uHTS. Apoptotic protease-activating factor 1 (Homo sapiens), O14727. reconstituted apoptosome caspase-3 activity. inhibition, % at 20 µM. 330,000 tested, 0.71% active. AID 489030, 2010; active = inhibition of at least 40% at 20 µM;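 note: plate controls were DMSO wells for no effect and DEVD-CHO caspase inhibitor wells for full effect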
#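 Material: reconstituted apoptosome with Apaf-1, cytochrome c, caspase-9, procaspase-3, dATP; medium: pH 7.5 Hepes buffer with CHAPS, BSA, DTT; also added: cytochrome c and DEVD-Rh110 substrate; timing: 30 min plus 50 min, RT; signal: Rh110 fluorescence intensity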
# GSTO1 counter = inhibitors of recombinant GSTO1, primary screen, counter-screen for RBBP9 inhibitor project, biochemical, fluorescence polarization | Glutathione S-transferase omega-1 (Homo sapiens), P78417 | activity-based probe fluorescence polarization | inhibition, % at 5.96 µM | 300,000 tested, 1.1% active;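 active = inhibition above the campaign mean inhibition plus 3 SD, cut at about 35% in these data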;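 note: 0% = GSTO1-1 with DMSO and 100% = wells lacking GSTO1-1 enzyme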
# PP5 inh = PP5 phosphatase inhibitors, primary screen, biochemical, fluorescence; Serine/threonine-protein phosphatase 5 (Homo sapiens), P53041; purified PP5c, OMFP substrate fluorescence; inhibition, % at 6.7 µM; 320,000 tested, 0.18% active;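 active = inhibition above the campaign's mean inhibition across all tested compounds plus 3 SD, cut at about 9.5% in these data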;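 note: 0% = DMSO only and 100% = 100 µM cantharidin control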
# Target sequence (P53041 whole entry, looked up): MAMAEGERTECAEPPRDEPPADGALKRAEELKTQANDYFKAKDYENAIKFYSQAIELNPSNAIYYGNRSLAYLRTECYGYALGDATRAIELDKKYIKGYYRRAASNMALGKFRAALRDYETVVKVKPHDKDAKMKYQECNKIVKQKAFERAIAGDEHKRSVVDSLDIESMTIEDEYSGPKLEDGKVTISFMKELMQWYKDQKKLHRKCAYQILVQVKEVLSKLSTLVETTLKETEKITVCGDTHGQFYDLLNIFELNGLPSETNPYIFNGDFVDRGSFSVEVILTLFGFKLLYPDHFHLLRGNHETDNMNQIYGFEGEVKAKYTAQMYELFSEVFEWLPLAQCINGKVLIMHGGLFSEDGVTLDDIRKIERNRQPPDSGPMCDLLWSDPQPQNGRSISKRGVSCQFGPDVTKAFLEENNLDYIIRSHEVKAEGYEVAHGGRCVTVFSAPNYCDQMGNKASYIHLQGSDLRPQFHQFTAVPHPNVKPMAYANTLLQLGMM
# PP1 counter = PP1-alpha phosphatase inhibitors, primary screen, counter-screen for PP5 inhibitor project, biochemical, fluorescence, OMFP substrate, single point | 320,000 tested, 0.9% active | Serine/threonine-protein phosphatase PP1-alpha catalytic subunit (Homo sapiens), P62136 | AID 2235, 2010 | inhibition, % at 6.7 µM | purified PP1alpha;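 active = inhibition above the mean inhibition of all tested compounds plus 3 SD, computed separately for each screening campaign, cut at about 15% in these data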
# TDP2 inh = human TDP2 enzyme inhibitors, primary screen, biochemical, epi absorbance, recombinant enzyme; Tyrosyl-DNA phosphodiesterase 2 (Homo sapiens), O95551; T5PNP hydrolysis, p-nitrophenol absorbance 415 nm; inhibition, % at 12.8 µM; 370,000 tested, 0.34% active;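 active = inhibition above the mean of all tested compounds plus 3 SD, set per campaign, cut at about 25% in these data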;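 note: 0% = DMSO with enzyme and 100% = buffer with substrate but no TDP2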
#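 Read-out basis: percent inhibition. System: recombinant human TDP2. Buffer or medium: Mg2+-containing Tris-HCl buffer, pH 7.5. Repeats: single replicate. Timing: reaction 2 h, 37 °C. Benchmarks: high control without enzyme, low control DMSO plus TDP2. Probe or stimulus: 5 mM T5PNP. Doses: 12.8 µM only. Measured by: epi absorbance of p-nitrophenol freed from T5PNP by hydrolysis.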
# PP1 inh confirm = PP1 phosphatase inhibitors, confirmation, biochemical, fluorescence, OMFP substrate, triplicate. shares compounds with PP1 counter. purified PP1alpha. inhibition, % at 6.7 µM. 1,900 tested, 52% active;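 active = mean PP1 inhibition above a set limit taken from the earlier primary screen, cut at about 15% in these data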
# PP5 counter = PP5 phosphatase inhibition by PP1 hits, confirmation, counter-screen for PP1 inhibitor project, biochemical, fluorescence, triplicate; 1,900 tested, 4% active; purified PP5c, OMFP fluorescence; inhibition, % at 6.7 µM; shares compounds with PP1 counter; AID 2360, 2010;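 active = mean PP5 inhibition over triplicate wells above about 9.5% taken from the earlier PP1 screen, limit read from the data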
# Numbers without * were called inactive; / = not tested or not shown.
SMILES,Apaf1 inhib,GSTO1 counter,PP5 inh,PP1 counter,TDP2 inh,PP1 inh confirm,PP5 counter
CCC(=O)NC(c1ccc(C)cc1)c1cc([N+](=O)[O-])c2cccnc2c1O (centres undefined),/,13,1,39*,-6,12,12*
C=CCC[C@H](Cc1ccc(F)cc1)C(=O)OC[C@H]1CCCN1C(=O)[C@@H](CC=C)CC(=O)NCCO,0,/,/,/,-2,/,/
CSCc1cc(N(C)C)nc(SCc2ccc(Cl)c(Cl)c2)n1,20,-8,1,22*,-14,10,-2
COC(=O)c1cc(=O)nc(NN=C(C)C)s1,/,/,/,/,1,/,/
COc1cccc(Nc2nc(C(N)Cc3ccc(C(F)(F)F)cc3)cs2)n1 (centres undefined),/,/,/,/,-5,/,/
CCc1ccc(NC(=S)Nc2cc(OC)c(NC(=O)C(C)C)cc2OC)cc1,5,13,-1,1,15,/,/
CCCCOc1ccc(C2C(C(=O)c3ccc(C)o3)=C(O)C(=O)N2CC2CCCO2)cc1 (centres undefined),15,4,0,20*,-9,27*,-2
COc1cccc(C=Nc2ccc(N3CCOCC3)cc2)c1O,5,5,-2,-3,24,/,/
O=C(c1ccc(F)cc1Cl)N(Cc1ccccn1)CC1CCCO1 (centres undefined),/,/,/,/,9,/,/
CCc1nnc2n1N=C(c1ccc(-c3cc(Cl)ccc3Cl)o1)CS2,27,-7,2,23*,-7,12,-4
CC(=O)Oc1ccc2c(=O)c(Oc3ccccc3[N+](=O)[O-])coc2c1,4,8,1,56*,-13,0,1
Cc1ccccc1-c1nnc2n1N=C(c1ccc(O)c(O)c1)CS2,/,/,/,/,-2,/,/
O=C1CC(C(=O)Nc2ccc(Cl)c(Cl)c2)S/C(=N\N=C\c2ccco2)N1 (centres undefined),-5,-19,-1,22*,-10,11,-5
O=C(NCc1ccc2c(c1)OCO2)C12CN(Cc3ccccc3)CC1C(c1cccc([N+](=O)[O-])c1)=NO2 (centres undefined),16,2,2,25*,-4,12,-2
Cc1ccc(NC(=O)Cn2c(O)c(N=NC(N)=O)c3ccccc32)cc1,-14,-8,-2,-2,4,/,/
Cc1ccccc1/C=C/c1nc2ccccc2c(=O)[nH]1,-5,-3,0,20*,-18,18*,-2
Fc1ccc(CSc2ccc3nnc(-c4ccccn4)n3n2)cc1,-6,-5,-1,13,-7,/,/
Cc1cc(C)cc(OC[C@@H](O)CN2CCC(C(O)(c3ccccc3)c3ccccc3)CC2)c1,/,/,/,/,1,/,/
CC1CCCN(S(=O)(=O)c2ccc(C(=O)Nc3nnc(-c4ccccn4)o3)cc2)C1 (centres undefined),-2,-1,1,18*,4,15*,-1
COC(=O)[C@]12C[C@H](CC(=O)N3CCSCC3)C(=O)N(Cc3ccccc3)C1=C[C@H](COCc1ccccc1)O[C@@H]2C,/,/,/,/,11,/,/
Cc1ccc(NC(=O)/C(C#N)=C/c2cn(CC(=O)NCc3ccco3)c3ccccc23)cc1C,1,-24,1,32*,-7,31*,-1
Cc1cccc(NC(=O)Cn2c(C)c(C#N)c3ccccc32)c1C,-10,-5,2,21*,2,19*,-1
Nc1nc(N)c2cc(Sc3ccc4ccccc4c3)ccc2n1,39,3,0,23*,-10,11,0
CCc1nnc(NS(=O)(=O)c2ccc(NC(=S)NC(=O)/C=C/c3ccc(F)cc3)cc2)s1,20,-3,3,20*,0,12,2
CC(=O)c1cc(-c2cccc(C#N)c2)c(=O)n2c1CCC2,/,/,/,/,0,/,/
SMILES,Apaf1 inhib,GSTO1 counter,PP5 inh,PP1 counter,TDP2 inh,PP1 inh confirm,PP5 counter
COc1ccc(-c2noc(C3CCCN(C(=O)Nc4cccc(C)c4)C3)n2)cc1 (centres undefined),/,/,/,/,-4,/,/
NC(=O)c1oc2ccccc2c1NC(=O)c1nc2ccccc2s1,-11,-14,-3,25*,-1,16*,-6
COC(=O)N1CCCC1c1cccc2[nH]cc(C)c12 (centres undefined),/,/,/,/,4,/,/
Cc1ccc(C(=O)Nc2nnc(NC(=S)Nc3ccccc3)s2)cc1,-8,-70,3,21*,-1,24*,0
CC(C)NC(=O)NC(=O)CSc1nnc(COc2ccccc2F)n1C(C)C1CC2CCC1C2 (centres undefined),37,13,10*,21*,/,5,3
COc1ccc(C2C3C=CCC(c4cccc(-c5ccc(C)cc5)c4)C3C(=O)N2Cc2ccccc2)cc1Cl (centres undefined),13,-3,-1,18*,-3,0,-6
CC1=NN(c2ccccc2)C(=O)/C1=C/c1c(O)n(-c2ccc(F)c(Cl)c2)[nH]c1=O,20,-49,10*,18*,/,9,0
CCCN1C(=O)c2[nH]nc(-c3ccccc3)c2C1c1ccc(F)cc1 (centres undefined),/,/,/,/,1,/,/
Cc1cc(N/N=C/c2cccc(Cl)c2)nc(-n2nc(C)cc2C)n1,0,-10,3,18*,-5,23*,-3
NC(=O)CC(NC(=O)Cc1ccc(Br)cc1)c1ccc(NCCc2cccc(F)c2)c([N+](=O)[O-])c1 (centres undefined),0,2,1,18*,5,23*,-4
O=C(N/N=C/c1ccc(-c2ccc(S(=O)(=O)Nc3ncccn3)cc2)o1)c1cc2ccccc2cc1O,29,-3,3,21*,-15,16*,-1
CCN(CC)C(=O)CC[C@@H]1CC[C@]2(CCCN(C(=O)C(C)(C)C)C2)O1,/,/,/,/,-2,/,/
COc1ccc(-c2ccc3c(n2)CCCN3S(=O)(=O)c2ccccc2C)cc1,/,/,/,/,-7,/,/
